# Published values pooled from the literature.
# Compare with care: the assays were run in different laboratories.
# Target: Myosin light chain kinase (MYLK3, Homo sapiens, UniProt Q32MK0)
# One construct used (Q32MK0 1-819): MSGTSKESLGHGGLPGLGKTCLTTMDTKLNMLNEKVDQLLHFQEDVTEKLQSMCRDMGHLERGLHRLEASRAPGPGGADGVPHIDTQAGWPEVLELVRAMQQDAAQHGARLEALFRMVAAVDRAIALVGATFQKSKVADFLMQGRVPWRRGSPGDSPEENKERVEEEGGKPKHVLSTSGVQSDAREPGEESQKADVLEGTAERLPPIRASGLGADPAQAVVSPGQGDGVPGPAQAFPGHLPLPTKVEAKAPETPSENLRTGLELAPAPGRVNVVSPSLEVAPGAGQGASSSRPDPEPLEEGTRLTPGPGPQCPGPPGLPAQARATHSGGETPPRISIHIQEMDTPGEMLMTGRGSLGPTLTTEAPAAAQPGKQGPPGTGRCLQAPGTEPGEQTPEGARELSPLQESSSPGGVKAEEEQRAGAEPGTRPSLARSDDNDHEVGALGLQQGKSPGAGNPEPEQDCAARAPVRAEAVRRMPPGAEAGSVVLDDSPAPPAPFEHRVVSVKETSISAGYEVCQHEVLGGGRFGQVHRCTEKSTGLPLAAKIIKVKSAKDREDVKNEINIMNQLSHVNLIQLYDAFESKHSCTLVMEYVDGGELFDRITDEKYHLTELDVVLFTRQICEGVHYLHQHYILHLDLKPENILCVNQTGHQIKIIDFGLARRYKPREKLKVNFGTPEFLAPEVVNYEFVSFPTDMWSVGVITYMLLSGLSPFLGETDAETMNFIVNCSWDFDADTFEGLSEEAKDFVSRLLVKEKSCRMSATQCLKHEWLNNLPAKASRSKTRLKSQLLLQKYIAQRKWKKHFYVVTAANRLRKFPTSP
Compound,effect on,method,concentration,remaining binding [%]
CC(=O)N1CCC(c2ccc(C(=O)NC3=NCCN3)cc2C(F)(F)F)CC1,cell-free assay,competition with immobilised ligand,1 µM,100
COc1cnc(Nc2cccc(S(N)(=O)=O)c2)nc1N1CCN(c2ccccc2)CC1,binding,competition with immobilised ligand,1 µM,97
CN(c1nccc(-c2cnn3ncccc23)n1)C1CC1,binding,,1 µM,100
CCS(=O)(=O)c1cc2cc(C[C@](O)(CC(C)(C)c3ccc(F)cc3C(N)=O)C(F)(F)F)[nH]c2cn1,cell-free assay,competition with immobilised ligand,1 µM,74
c1cnn2ncc(-c3ccnc(N4CCC45COC5)n3)c2c1,binding,,1 µM,100
C[C@H](c1ccc(F)cc1)N(Cc1cccc(C(=O)O)c1)C(=O)c1cnc2ccccc2c1,cell-free assay,competition with immobilised ligand,1 µM,100
C=CC(=O)N1CCC(C(=O)NCC(=O)N2CCN(c3nc(-c4cnc(N)nc4C(F)F)nc(N4CCOCC4)n3)CC2)CC1,binding,competition with immobilised ligand,1 µM,92
C[C@@H]1CN(c2cc(-c3nn(C)c4ccc(OC5(C)CC5)cc34)ncn2)C[C@H](C)O1,cell-free assay,competition with immobilised ligand,1 µM,97
c1cncc(-c2cccc(Nc3nccc(NC4CCCCC4)n3)c2)c1,binding,competition with immobilised ligand,10 µM,100
O=C(NCCCN1CCOCC1)c1ccc(Nc2ncc(Cl)c(-c3ccc(Cl)s3)n2)cc1,binding,competition with immobilised ligand,1 µM,7.9
CNC(=O)[C@@H]1CC[C@@H](n2c(-c3ccc4cnccc4c3)nc3ccc(C(=O)NCc4cccc(C(N)=O)c4)cc32)C1,binding,competition with immobilised ligand,1 µM,100
O=C(c1ccc(Nc2nccc(-c3cc4ccccc4s3)n2)cc1)N1CCC(N2CCCC2)CC1,binding,competition with immobilised ligand,1 µM,2.5
N[C@H]1CCN(c2nccc(-c3cnn4ncccc34)n2)C1,binding,,1 µM,88
Nc1c(C(=O)NCc2ccc(C(=O)NCCCC3CCCCC3)cc2)cnn1-c1ccccc1,cell-free assay,competition with immobilised ligand,0.1 µM,100
CN(C)c1nccc(-c2cnn3ncccc23)n1,binding,,1 µM,100
Cn1nc(C(=O)NCc2ccc(C(=O)O)cc2)cc1-c1ccc2[nH]ccc2c1,cell-free assay,competition with immobilised ligand,0.1 µM,100
COc1ccnn2ncc(-c3ccnc(N(C)C)n3)c12,binding,,1 µM,71
Cc1cnc(Nc2ccc(C(=O)N3CCC(N4CCCC4)CC3)cc2)nc1-c1cc2ccccc2s1,binding,competition with immobilised ligand,1 µM,5.1
O=C(NCC1CCOCC1)c1n[nH]cc1NC(=O)c1c(F)cccc1F,binding,competition with immobilised ligand,1 µM,100
C[C@@H]1CCN(c2nccc(-c3cnn4ncccc34)n2)C1,binding,,1 µM,91
